# Laboratory results reported in article PMC4477354 (Diabetes, 2015).
# Where two headings read alike, the source gives them in different places.
# Assays:
# [1] = assay type: in vivo, rat; details: rats
# Procedure, shortened: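 Overnight-fasted rats, n = 8–10/dose, got NPH insulin or DET i.p. at 0, 0.1, 0.3, 1, 3 or 10 units/kg. They were anesthetized with isoflurane at 25 min and cisternal CSF drawn at 30 min, then blood collected. Insulin by ELISA (2 h at 4°C; conjugate 30 min; substrate 40 min). Glucose by glucometer in duplicate. Factorial ANOVA.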
# [2] = assay type: in vivo, rat; details: rats, 0.5 units/kg i.p.
# Procedure, shortened: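 Rats, n = 6–8/time point, overnight-fasted, were given 0.5 units/kg i.p. NPH insulin or DET. Cisternal CSF taken under isoflurane at 5, 10, 20, 40, 80, 160 or 320 min, followed by EDTA blood. Insulin by ELISA with standards from each injected insulin. Plasma glucose by glucometer in duplicate. Factorial ANOVA.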
# [3] = Food intake and body weight after third-ventricular; assay type: in vivo, rat; details: rats, 8 mU I3VT
# Procedure, shortened: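 Rats carried a third-ventricle cannula (2.2 mm posterior to bregma, midline), checked by drinking >5 mL within 30 min after 10 ng angiotensin II. Rats (n = 16) were handled for 4 days with food removed for the last 4 h of light. In randomized crossover 1 week apart, they received 8 mU DET or NPH insulin, or 2 µL saline, 1 h before dark. Food returned at dark; intake and weight taken at 24 and 48 h. Repeated-measures ANOVA, Tukey.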
# [4] = assay type: in vivo, rat; details: rats, 0.5 units/kg s.c.; for CSF insulin at 6, 12 and 24 h / plasma glucose at 6 h and 12 h: Ps < 0.05; for time by which plasma insulin had returned to baseline: sampled 0, 6, 12, 24, 48, 72 h
# Procedure, shortened: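 Overnight-fasted rats, n = 7–8/group, received GLAR or DET 0.5 units/kg s.c. CSF (~150 µL) taken from the cisterna magna under isoflurane at 0, 6, 12, 24, 48 or 72 h, then blood collected after decapitation. Insulin by ELISA with standards from each injected insulin (450 minus 630 nm). Plasma glucose by glucometer in duplicate. Factorial ANOVA.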
# [5] = assay type: in vivo, mouse; details: mice, 1 unit/kg s.c.; for CSF insulin at 6 and 12 h: Ps < 0.05; for time by which plasma insulin had returned to baseline: sampled 0, 6, 12, 24, 48 h
# Procedure, shortened: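 Mice fasted 4 h, n = 7–8/group, given 1 unit/kg s.c. GLAR or DET. CSF (~15 µL, glass capillary) drawn from the cisterna magna under isoflurane at baseline and 6, 12, 24, 48 h, then trunk blood taken into chilled EDTA. Insulin measured by ELISA against standards made from each injected insulin. Blood-contaminated CSF discarded; factorial ANOVA.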
# [6] = Food intake, body weight and body composition; assay type: in vivo, mouse; details: mice, P < 0.05; for body fat compared with the saline-control group: NMR
# Procedure, shortened: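 Mice were first matched by fat mass using NMR while conscious. They then received (n = 12/group) daily s.c. saline, DET or GLAR at 1 unit/kg for 6 weeks. Body weight and food intake recorded weekly; NMR body composition repeated at the end. Repeated-measures ANOVA with Tukey post hoc.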
# [7] = assay type: in vivo, mouse; details: mice, 1 unit/kg s.c. daily for 6 weeks, n = 7-9/group, P < 0.05
# Procedure, shortened: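 Mice, n = 7–9/group, were injected s.c. daily for 6 weeks with saline, GLAR or DET (1 unit/kg). CSF from the cisterna magna (isoflurane, 4-h fast) and EDTA plasma were taken 24 h after the last dose. Insulin measured by ELISA on 10 µL CSF or 5 µL plasma, against standards from the injected insulins.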
# [8] = extended by albumin binding of the attached fatty acid; cited from earlier work
# insulin receptor = details: mice, cited from earlier work
# [9] = overweight humans, intravenous; cited from earlier work
# [10] = men, plasma glucose comparably clamped; cited from earlier work
# [11] = clinical trials, basal insulin replacement; cited from earlier work
# [12] = 1 unit/kg s.c. daily for 6 weeks
substance,measurement,setting,value
Insulin detemir,plasma glucose after 30 min,"[1]; 0-10 units/kg i.p., 30 min postinjection, glucometer",dose-dependent decrease
same,plasma insulin after 30 min,"[1]; 0-10 units/kg i.p., 30 min postinjection, insulin ELISA, n = 8-10/dose",increased at all doses
same,CSF insulin after 30 min,"[1]; 0-10 units/kg i.p., CSF sampled 30 min postinjection, insulin ELISA",elevated after all doses
same,dose at which apparent saturation of CSF insulin levels occurred,"[1]; i.p., 30 min postinjection",≤ 3 units/kg
same,plasma glucose levels over time,"[2]; 5-320 min, P < 0.05",relatively constant level for the duration of the experiment
same,"plasma glucose at 80, 160 and 320 min, DET relative to NPH",[2]; Ps < 0.05,sustained hypoglycemia
same,"insulin in plasma (160 and 320 min) and CSF (320 min), DET relative to NPH","[2]; planned comparison, P < 0.05",more prolonged elevation of insulin
same,time at which CSF insulin reached baseline,[2]; sampled up to 320 min,> 320 min
same,time at which plasma insulin was no longer elevated relative to baseline,[2]; sampled up to 320 min,> 320 min
same,body weight after 24 h,[3]; P < 0.05,significant weight loss
same,body weight after 48 h,[3]; P < 0.05,maintaining this weight loss
same,food intake after 48 h relative to saline,"[3]; crossover, n = 16",remained significantly reduced
same,food intake over 24 h relative to saline,"[3]; crossover, n = 16, P < 0.05",ate significantly less food
same,CSF insulin at 48 h,[4],continued to have elevated CSF insulin
same,"CSF insulin at 6, 12 and 24 h",[4],comparably increased
same,plasma glucose at 6 h and 12 h,[4],reduced
same,"plasma insulin at 6 h, DET compared with GLAR","[4]; n = 7-8/group, P < 0.05",elevated more
same,time by which plasma insulin had returned to baseline,[4],≤ 24 h
same,CSF insulin after 24 and 48 h,[5],elevated CSF insulin levels
same,CSF insulin at 6 and 12 h,[5],comparably increased
same,"plasma insulin at 6 h, DET compared with GLAR","[5]; n = 7-8/group, P < 0.05",elevated to a greater extent
same,time by which plasma insulin had returned to baseline,[5],≤ 24 h
same,body fat compared with the saline-control group,[6]; [12],significantly lower
same,cumulative food intake compared with GLAR or saline groups,[6]; [12],significantly lower
same,CSF insulin relative to controls 24 h after the final injection,[7],had increased insulin
same,plasma half-life,[8],5 to 7 h
same,uptake into the brain,insulin receptor; insulin in brain tissue extracts,preferential uptake of DET into the brain
same,phosphorylation of the insulin receptor in hypothalamus,insulin receptor,selectively increased phosphorylation of the insulin receptor
same,cerebrocortical activity,[9],increased cerebrocortical activity
same,electroencephalogram activity in the frontal cortex compared with regular insulin,[10],significant change in electroencephalogram activity
same,food intake compared with regular insulin,[10],significant reduction of food intake
same,weight gain compared with other long-acting formulations,[11],less weight gain
insulin glargine,CSF insulin at 48 h,[4],returned to baseline
same,plasma glucose at 24 h,[4],remained lower
same,"plasma insulin at 12 h, DET compared with GLAR",[4]; P < 0.05,higher plasma insulin
same,"CSF insulin at 6, 12 and 24 h",[4],comparably increased
same,plasma glucose at 6 h and 12 h,[4],reduced
same,time by which plasma insulin had returned to baseline,[4],≤ 48 h
same,CSF insulin after 24 and 48 h,[5],lower at 24 h and had returned to baseline by 48 h
same,"plasma insulin at 12 h, DET compared with GLAR",[5]; P < 0.05,higher plasma concentrations
same,CSF insulin at 6 and 12 h,[5],comparably increased
same,time by which plasma insulin had returned to baseline,[5],≤ 48 h
same,body fat compared with the saline-control group,[6]; [12],higher
same,body weight relative to saline-treated animals by week 6,[6]; 1 unit/kg s.c. daily,increased relative to that of saline-treated animals
same,plasma insulin relative to controls 24 h after the final injection,[7],continued to have elevated plasma insulin
